From ChEMBL document CHEMBL6127098, “Discovery of Oral Degraders of the ROS1 Fusion Protein with Potent Activity against Secondary Resistance Mutations” (J Med Chem, 2024) come the findings set out here.

Calls of active or inactive are those of the source. The rule behind the calls is not given here.

Experiment [1] in a line: PROTAC activity at CRBN/ROS1 in mouse BaF3 cells assessed as ROS1 degradation by immunoblotting assay. The format is cell-based. Put shortly: (§1)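 IL-3-independent Ba/F3 cells expressing CD74-ROS1 variants were treated with compound. ROS1 and phospho-ROS1 were quantified by capillary immunoassay (WES) in duplicate experiments. DC50 is the concentration that lowers ROS1 or p-ROS1 by 50%; Dmax is the maximal degradation.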
Background: A western blot detects proteins with antibodies after separation by electrophoresis.

The next experiment concerns the target CD74-ROS1 (Homo sapiens, UniProt P08922). Briefly: Inhibition of ROS1/CD74 (unknown origin) expressed in mouse BaF3 cells. The format is cell-based.
A short description of experiment [2]: Induction of LTK (unknown origin) degradation by Western blotting analysis. The arrangement: species or system Homo sapiens.
Experiment [3] concerns the target Proto-oncogene tyrosine-protein kinase ROS (Homo sapiens, UniProt P08922). Briefly: Induction of ROS1 (unknown origin) degradation by Western blotting analysis. Put shortly: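 Ba/F3 cells stably expressing CD74-ROS1 (retroviral transduction, puromycin-selected, IL-3 withdrawn at least 2 weeks before use) were grown in RPMI with 10% FBS and treated with compound diluted from DMSO stock in RPMI. Total ROS1 and p-ROS1 were quantified by WES capillary immunoblot in duplicate experiments. DC50 is the concentration that reduces protein by 50%, and Dmax is the maximal degradation.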

The nature of experiment [4]: Induction of CLK1 (unknown origin) degradation by Western blotting analysis. The arrangement: species or system Homo sapiens.
Experiment [5] deals with NCI-H2228. In words: Induction of ALK degradation in human NCI-H2228 cells at 100 nM incubated for 24 hrs by proteomics analysis. Type of experiment: cell-based. Put shortly: (§2)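 Lysates in RIPA with protease/phosphatase inhibitors, protein measured by BCA, trypsin-digested and TMT-labelled. Relative abundance taken as the ratio of TMT reporter ions in degrader-treated versus inhibitor-treated cells.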

Experiment [6] concerns BaF3. Briefly: Induction of ROS1 G2032R degradation in mouse BaF3 cells assessed as reduction in ROS1 level by Western blotting analysis. Type of experiment: cell-based. Put shortly:
as §1

The test system of experiment [7] is NCI-H2228. Briefly: Induction of FER degradation in human NCI-H2228 cells at 100 nM incubated for 24 hrs by proteomics analysis. Type of experiment: cell-based. Put shortly:
as §2

Experiment [8] relates to BaF3. Briefly: Induction of ROS1 D2033N degradation in mouse BaF3 cells assessed as reduction in ROS1 level by Western blotting analysis. Type of experiment: cell-based. Put shortly: as §1
Experiment [9] deals with BaF3. In words: Induction of ROS1 G2032R/F2075V degradation in mouse BaF3 cells assessed as reduction in ROS1 level by Western blotting analysis. Type of experiment: cell-based. Put shortly: as §1
Experiment [10] concerns BaF3. In words: Induction of ROS1 L2026M degradation in mouse BaF3 cells assessed as reduction in p-ROS1 level by Western blotting analysis. Type of experiment: cell-based. Put shortly:
as §1

Experiment [11] relates to BaF3. Briefly: Induction of ROS1 degradation in mouse BaF3 cells assessed as reduction in p-ROS1 level by Western blotting analysis. The format is cell-based. Put shortly:
as §1

Experiment [12] concerns BaF3. Briefly: Induction of ROS1 D2033N degradation in mouse BaF3 cells assessed as reduction in p-ROS1 level by Western blotting analysis. The format is cell-based. Put shortly: as §1
Experiment [13] is described as follows: Induction of FLT3 (unknown origin) degradation by Western blotting analysis. Also noted: species or system Homo sapiens.
The test system of experiment [14] is NCI-H2228. Briefly: Induction of FAK degradation in human NCI-H2228 cells at 100 nM incubated for 24 hrs by proteomics analysis. The format is cell-based. Put shortly:
as §2

For experiment [15], the system named is BaF3. Briefly: Induction of ROS1 G2032R/F2075V degradation in mouse BaF3 cells assessed as reduction in p-ROS1 level by Western blotting analysis. The format is cell-based. Put shortly:
as §1

Experiment [16] relates to BaF3. Briefly: Induction of ROS1 degradation in mouse BaF3 cells assessed as reduction in ROS1 level by Western blotting analysis. Type of experiment: cell-based. Put shortly:
as §1

The subject of experiment [17] is BaF3. In words: Induction of ROS1 G2032R degradation in mouse BaF3 cells assessed as reduction in p-ROS1 level by Western blotting analysis. Type of experiment: cell-based. Put shortly: as §1
Experiment [18] has as its system BaF3. Briefly: Induction of ROS1 L2026M degradation in mouse BaF3 cells assessed as reduction in ROS1 level by Western blotting analysis. Type of experiment: cell-based. Put shortly: as §1
The nature of experiment [19]: Induction of ERBB4 (unknown origin) degradation by Western blotting analysis. The arrangement: species or system Homo sapiens.
Experiment [20] in a line: Inhibition of ROS1-S1986F-G2032R-L2086F mutant/CD74 (unknown origin) expressed in mouse BaF3 cells. The format is cell-based, Homo sapiens.
The nature of experiment [21]: Inhibition of ROS1-G2032R-F2075C mutant/SLC34A2 (unknown origin) expressed in mouse BaF3 cells. Type of experiment: cell-based, Homo sapiens.
Experiment [22] deals with BaF3. Briefly: Antiproliferative activity against mouse BaF3 cells expressing CD74-ROS1 incubated for 72 hrs by Alamar blue reagent based plate reader assay. The format is functional, cell-based. Conditions: BaF3, 72 h. Put shortly:
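Ba/F3 cells stably expressing CD74- or SLC34A2-ROS1 fusions (wild type or mutant), made by retroviral transduction, selected with puromycin, and grown without IL-3 for ≥2 weeks. Alamar Blue added for 4 h. IC50 from sigmoidal nonlinear regression; mean ± SD of triplicate experiments.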

Experiment [23] has as its system BaF3. Briefly: PROTAC activity at CRBN/ROS1 in mouse BaF3 cells assessed as maximum ROS1 degradation by immunoblotting assay relative to control. The format is cell-based. Put shortly:
as §1

Experiment [24] concerns BaF3. Briefly: Antiproliferative activity against mouse BaF3 cells harboring ROS1 G2032R mutant incubated for 72 hrs by Alamar blue reagent based plate reader assay. Conditions: BaF3, 72 h.
Experiment [25] in a line: Inhibition of ROS1-V2098I mutant/SLC34A2 (unknown origin) expressed in mouse BaF3 cells. Type of experiment: cell-based, Homo sapiens.

Chain of CD74-ROS1 (P04233 whole entry): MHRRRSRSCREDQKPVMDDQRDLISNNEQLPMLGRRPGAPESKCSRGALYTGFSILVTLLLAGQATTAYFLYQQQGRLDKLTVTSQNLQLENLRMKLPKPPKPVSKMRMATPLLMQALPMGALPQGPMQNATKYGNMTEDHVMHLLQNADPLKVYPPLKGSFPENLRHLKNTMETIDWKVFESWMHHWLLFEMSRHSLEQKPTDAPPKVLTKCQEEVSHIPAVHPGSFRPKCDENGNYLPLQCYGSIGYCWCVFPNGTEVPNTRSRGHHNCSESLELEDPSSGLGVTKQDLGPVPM
Chain of CD74-ROS1 (P08922 whole entry): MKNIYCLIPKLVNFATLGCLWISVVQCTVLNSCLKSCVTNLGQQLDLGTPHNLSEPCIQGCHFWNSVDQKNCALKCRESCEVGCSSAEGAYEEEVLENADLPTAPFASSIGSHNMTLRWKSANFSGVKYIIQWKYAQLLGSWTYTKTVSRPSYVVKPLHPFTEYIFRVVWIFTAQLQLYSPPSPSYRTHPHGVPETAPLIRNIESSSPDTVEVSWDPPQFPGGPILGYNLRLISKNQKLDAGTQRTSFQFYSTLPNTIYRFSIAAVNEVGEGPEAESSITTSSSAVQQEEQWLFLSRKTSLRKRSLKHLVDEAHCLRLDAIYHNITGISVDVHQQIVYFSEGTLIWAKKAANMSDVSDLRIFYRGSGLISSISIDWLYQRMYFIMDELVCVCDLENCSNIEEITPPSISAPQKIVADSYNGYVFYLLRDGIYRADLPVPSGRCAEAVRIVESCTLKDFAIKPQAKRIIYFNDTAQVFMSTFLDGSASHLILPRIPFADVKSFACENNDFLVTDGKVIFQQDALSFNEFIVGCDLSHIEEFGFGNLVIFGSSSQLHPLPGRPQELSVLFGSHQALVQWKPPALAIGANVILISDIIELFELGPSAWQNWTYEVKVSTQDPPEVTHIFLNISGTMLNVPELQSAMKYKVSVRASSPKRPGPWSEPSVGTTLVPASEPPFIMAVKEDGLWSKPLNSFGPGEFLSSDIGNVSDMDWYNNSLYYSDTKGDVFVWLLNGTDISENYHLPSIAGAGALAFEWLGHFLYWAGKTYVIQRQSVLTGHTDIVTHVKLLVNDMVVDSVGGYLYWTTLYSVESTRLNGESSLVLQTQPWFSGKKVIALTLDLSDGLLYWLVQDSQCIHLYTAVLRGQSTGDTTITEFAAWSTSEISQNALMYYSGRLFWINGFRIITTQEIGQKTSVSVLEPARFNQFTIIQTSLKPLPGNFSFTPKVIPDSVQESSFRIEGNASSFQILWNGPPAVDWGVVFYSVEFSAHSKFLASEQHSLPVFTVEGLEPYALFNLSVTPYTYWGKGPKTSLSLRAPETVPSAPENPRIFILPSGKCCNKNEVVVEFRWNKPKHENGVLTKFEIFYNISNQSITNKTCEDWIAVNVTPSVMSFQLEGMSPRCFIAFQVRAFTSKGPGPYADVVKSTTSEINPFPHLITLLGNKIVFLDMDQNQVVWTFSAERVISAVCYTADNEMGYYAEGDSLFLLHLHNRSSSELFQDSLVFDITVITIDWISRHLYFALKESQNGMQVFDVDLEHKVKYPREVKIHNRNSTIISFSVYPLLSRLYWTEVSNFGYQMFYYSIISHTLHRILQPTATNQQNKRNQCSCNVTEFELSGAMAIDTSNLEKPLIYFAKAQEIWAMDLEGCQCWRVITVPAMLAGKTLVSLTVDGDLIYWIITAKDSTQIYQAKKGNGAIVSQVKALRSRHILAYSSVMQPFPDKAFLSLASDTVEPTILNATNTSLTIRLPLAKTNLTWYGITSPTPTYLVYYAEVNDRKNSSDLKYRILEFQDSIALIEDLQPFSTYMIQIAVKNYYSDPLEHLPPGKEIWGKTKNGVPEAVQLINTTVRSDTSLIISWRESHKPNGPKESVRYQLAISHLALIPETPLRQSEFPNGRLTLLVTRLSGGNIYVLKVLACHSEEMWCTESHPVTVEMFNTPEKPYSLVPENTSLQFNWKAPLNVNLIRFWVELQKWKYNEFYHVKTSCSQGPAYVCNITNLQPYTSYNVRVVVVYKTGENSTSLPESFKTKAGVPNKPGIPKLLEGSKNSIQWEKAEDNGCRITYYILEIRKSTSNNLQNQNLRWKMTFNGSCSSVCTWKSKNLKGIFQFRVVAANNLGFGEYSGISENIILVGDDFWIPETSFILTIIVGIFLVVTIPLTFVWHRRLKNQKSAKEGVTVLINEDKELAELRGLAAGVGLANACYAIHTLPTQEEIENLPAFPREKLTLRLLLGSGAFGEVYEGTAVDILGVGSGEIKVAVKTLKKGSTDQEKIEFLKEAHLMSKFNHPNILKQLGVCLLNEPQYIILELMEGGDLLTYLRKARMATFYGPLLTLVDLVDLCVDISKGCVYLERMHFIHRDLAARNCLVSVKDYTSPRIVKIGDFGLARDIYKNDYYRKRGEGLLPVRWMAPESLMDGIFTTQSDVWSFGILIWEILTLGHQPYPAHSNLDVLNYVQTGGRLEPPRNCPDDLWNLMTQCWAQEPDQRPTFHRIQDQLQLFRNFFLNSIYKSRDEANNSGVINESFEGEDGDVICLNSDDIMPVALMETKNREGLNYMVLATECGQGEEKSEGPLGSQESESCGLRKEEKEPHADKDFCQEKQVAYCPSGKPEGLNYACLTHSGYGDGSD
Chain of Proto-oncogene tyrosine-protein kinase ROS (P08922 whole entry): as above

For orientation: DC50 means the concentration giving 50% degradation. Usually IC50 stands for the midpoint of a concentration-inhibition curve. Regarding `COc1cc(N2CCC(N3CCN(CC4CCN(c5ccc6c(c5)CN(C5CCC(=O)NC5=O)C6=O)CC4)CC3)CC2)ccc1Nc1ncc(Cl)c(Nc2ccccc2P(C)(C)=O)n1` (stereo unspecified), the DC50 in [1] was 3.8 nM; in experiment [2], > 1000 nM; in experiment [3], 3.8 nM; in [4], > 1000 nM; in experiment [13] it was > 1000 nM; in [19], > 1000 nM. For the same molecule, the IC50 against CD74-ROS1 is 1.6 nM. Further, the outcome in the experiment on NCI-H2228 [5], with NCI-H2228 [7] and with NCI-H2228 [14] was Active. In addition, the Activity entry with BaF3 [6], with BaF3 [8], in the experiment with BaF3 [9], in the experiment on BaF3 [10], with BaF3 [11] and with BaF3 [12] was “Dose-Dependent Effect” throughout. Further, the Activity result in the experiment with BaF3 [15], in the experiment with BaF3 [16], in the experiment with BaF3 [17] and in the experiment with BaF3 [18] was “Dose-Dependent Effect” in each case.
As to `Cc1cc(Nc2ncc(Cl)c(Nc3ccccc3S(=O)(=O)C(C)C)n2)c(OC(C)C)cc1C1CCN(C2CCN(C3CN(c4ccc5c(c4)C(=O)N(C4CCC(=O)NC4=O)C5=O)C3)CC2)CC1` (stereo unspecified), in [1], the 50% degradation concentration (DC50) came out at 45 nM.
Turning to `C[C@H]1CNC(=O)c2cnn3ccc(nc23)N[C@H](C)c2cc(F)ccc2O1` [REPOTRECTINIB], the IC50 in [20] and in experiment [21] was > 2000 nM each time.
As a reminder, the Emax is the greatest response seen or fitted, relative to the assay's reference. Consider `COc1cc(N2CCC(N3CCN(CC4CN(c5cccc6c5C(=O)N(C5CCC(=O)NC5=O)C6=O)C4)CC3)CC2)ccc1Nc1ncc(Cl)c(Nc2ccccc2P(C)(C)=O)n1` (stereo unspecified), for which, in [1], the DC50 turned out to be 56 nM. In addition, the IC50 is 41 nM in the experiment with BaF3 [22] and 244 nM in the experiment on BaF3 [24]. The Emax in the experiment on BaF3 [23] came out at 79%.
For the molecule `COc1cc(N2CCN(CC3CCN(c4ccc5c(c4)CN(C4CCC(=O)NC4=O)C5=O)CC3)CC2)ccc1Nc1ncc(Cl)c(Nc2ccccc2P(C)(C)=O)n1` (stereo unspecified), in experiment [1], the DC50 came to 11 nM. For the same molecule, 9.5 nM corresponded to half-maximal inhibition in the experiment on BaF3 [22] (IC50). The maximum response (Emax) in the experiment on BaF3 [23] was 93%.
On to `COc1cc(N2CCC(N3CCN(C)CC3)CC2)ccc1Nc1ncc(Cl)c(Nc2ccccc2P(C)(C)=O)n1` [BRIGATINIB], for which the IC50 in [20] is > 2000 nM.
As to `COc1cc(N2CCC(N3CCN(CC4CCN(c5cccc6c5C(=O)N(C5CCC(=O)NC5=O)C6=O)CC4)CC3)CC2)ccc1Nc1ncc(Cl)c(Nc2ccccc2P(C)(C)=O)n1` (stereo unspecified), the DC50 in [1] was 6 nM. Also, the concentration for half-maximal inhibition (IC50) with BaF3 [22] was found to be 11.2 nM; in the experiment with BaF3 [24], 87 nM. Also, the maximal effect (Emax) with BaF3 [23] is 99%.
Take `C[C@H]1Oc2cc(cnc2N)-c2c(nn(C)c2C#N)CN(C)C(=O)c2ccc(F)cc21` [LORLATINIB]: the results for the IC50 in [20] and in [25] were > 2000 nM and 1.5 nM, respectively.
Regarding `COc1cc(N2CCC(N3CCN(C4CN(c5cccc6c5C(=O)N(C5CCC(=O)NC5=O)C6=O)C4)CC3)CC2)ccc1Nc1ncc(Cl)c(Nc2ccccc2P(C)(C)=O)n1` (stereo unspecified), the DC50 in experiment [1] is 108 nM. The results for the half-inhibitory concentration (IC50) in the experiment on BaF3 [22] and in the experiment on BaF3 [24] were 113 nM and 1040 nM, respectively. Besides, in the experiment on BaF3 [23], the Emax worked out at 77%.
